Rows were chosen to be rich in hits. Some 0.85% of all compounds tested hit in one or more screens of this group.
V1R ag counter: activates human V1a receptor in oxytocin agonist counter-screen; 320,000 compounds, 0.25% hits; CHO-V1R cells, Fluo-8 calcium fluorescence, agonist mode; 0% DMSO, 100% 3 nM vasopressin; activation, % at 3 µM; P37288; AID 2797;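 active = activation above the mean activation of all tested compounds plus 3 SD, per screening run, cut at about 20% in these data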;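 note: signal is peak over basal fluorescence ratio across a 100 second FLIPR read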
zfTRPN1 agonist: zebrafish TRPN1 (NompC) channel agonism; AID 1424; activation, % at 3 µM; HEK293 zebrafish TRPN1-YFP, Fluo-8 calcium fluorescence; 100% = response to 87 µM carbachol; 220,000 compounds, 0.18% hits;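 active = activation above its plate's cutoff, the mean activation of test wells on that plate plus 3 SD, cut at about 19% in these data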;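 note: 0% = DMSO alone and 100% = 87 µM carbachol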
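Control set: carbachol 87 µM as high control, DMSO as low control; system: HEK293 stable line with zebrafish TRPN1-YFP; read-out: % activation versus carbachol response; detection: intracellular calcium fluorescence with Fluo-8; doses: single test compound dose, 3 µM nominal, 0.3% DMSO; schedule: dye 1 h 37 °C plus 30 min RT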
TRPML3 agonist: human mucolipin-3 channel agonism | HEK293 TRPML3-YFP, Fluo-8 calcium fluorescence; 100% = the carbachol control signal | Q8TDD5 | 220,000 compounds, 0.29% hits | activation, % at 3 µM | AID 1448;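 active = activation above its plate's cutoff, the mean activation of the plate's test wells plus 3 SD, cut at about 12% in these data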;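 note: 0% = DMSO only wells and 100% = carbachol wells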
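Material: HEK293 cells stably carrying human TRPML3-YFP; compound dosing: single dose, 3 µM final nominal compound, 0.3% DMSO final; incubation: 1-h 37 °C dye load, 5-s basal, 120-s post-compound reads; technique: Fluo-8 intracellular calcium fluorescence, excitation 470-495 nm, emission 515-575 nm; read-out basis: percent activation from peak-to-basal fluorescence ratio, scaled between DMSO and carbachol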
OXTR potentiate: potentiates the human oxytocin receptor response | CHO-OTR cells, Fluo-8 calcium fluorescence, potentiator mode; 0% = oxytocin EC15, 100% = EC100 | 320,000 compounds, 0.061% hits | AID 2445 | activation, % at 3 µM | P30559;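 active = activation above that plate's cutoff, the mean activation of tested compounds plus 3 SD, cut at about 6.6% in these data, passing the limit was not always enough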;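 note: 100% uses oxytocin at 75 nM as the full agonist control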
Target sequence (P30559 whole entry, looked up): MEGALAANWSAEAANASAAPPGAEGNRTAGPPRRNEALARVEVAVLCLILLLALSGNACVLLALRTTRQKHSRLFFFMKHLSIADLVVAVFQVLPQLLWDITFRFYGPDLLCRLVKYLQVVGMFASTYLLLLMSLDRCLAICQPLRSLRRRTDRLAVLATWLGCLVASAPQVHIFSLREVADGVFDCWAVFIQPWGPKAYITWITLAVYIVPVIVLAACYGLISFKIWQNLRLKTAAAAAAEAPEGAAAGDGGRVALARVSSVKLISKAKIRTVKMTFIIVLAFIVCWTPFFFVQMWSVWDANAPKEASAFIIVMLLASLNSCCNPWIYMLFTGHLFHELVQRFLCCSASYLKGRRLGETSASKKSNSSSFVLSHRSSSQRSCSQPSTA
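Material: CHO-OTR cells, human receptor; compound dosing: single dose, 3.0 µM nominal final compound concentration; schedule: 6 min compound pre-incubation at room temperature, 100 s kinetic read; measured by: kinetic Fluo-8 calcium fluorescence; read-out basis: % activation vs EC15 and EC100 oxytocin; controls: EC15 oxytocin alone as 0%, 75 nM oxytocin as 100%; replicates: singlicate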
CRFBP-R2 agonist: agonists of human CRF-binding protein/CRF-R2 receptor complex; 350,000 compounds, 0.46% hits; activation, % at 13.2 µM; HEK293 CRF-R2/CRF-BP, calcium dye fluorescence (FLIPR); percent of saturating CRF peptide response;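 active = activation of at least 50%, plus an integration ratio under a set limit after plate pattern correction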;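 note: plate controls were neutral control wells without compound for no effect and CRF at EC100 for full effect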
OXTR agonist: human OXTR agonism | CHO-OTR cells, Fluo-8 calcium fluorescence; normalized: DMSO 0%, oxytocin 100% | activation, % at 3 µM | 320,000 compounds, 0.32% hits;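 active = activation above the mean of all tested compounds plus 3 SD, cutoff set per screening run, cut at about 20% in these data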;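 note: peak over basal fluorescence ratio from a 100 s FLIPR kinetic read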
TRPN1 counter: activates zebrafish TRPN1, counter-screen for TRPML3 agonists; shares compounds with TRPML3 agonist; HEK293 zebrafish TRPN1-YFP, Fluo-8 calcium fluorescence; scaled: carbachol wells 100%, DMSO wells 0%; activation, % at 3 µM; 310 compounds, 10% hits; AID 1525;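 active = mean activation over replicates above a set limit taken from the earlier TRPN1 channel primary screen, cut at about 19% in these data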;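 note: 100% = carbachol and 0% = 0.3% DMSO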
TRPML3 confirm: human TRPML3 agonism, confirmation. shares compounds with TRPML3 agonist. HEK293 TRPML3-YFP, Fluo-8 calcium fluorescence; 100% set by carbachol, 0% by DMSO. activation, % at 3 µM. 310 compounds, 80% hits. AID 1526;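 active = activation above a set limit derived from the earlier primary screen, cut at about 12% in these data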
OXTR agonist cf: confirmation of human oxytocin receptor agonists. activation, % at 3 µM. CHO-OTR cells, Fluo-8 calcium fluorescence, agonist. shares compounds with OXTR agonist. 390 compounds, 20% hits;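 active = mean activation above about 20% derived from the earlier single-dose screen, limit read from the data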;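 note: peak over minimum fluorescence ratio per well during a 100 second FLIPR read; 0% = DMSO alone and 100% = oxytocin high control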
V1R ag counter 3x: V1R agonism in triplicate, counter-screen for OXTR agonists; shares compounds with OXTR agonist; CHO-V1R cells, Fluo-8 calcium fluorescence, agonist; activation, % at 3 µM; 390 compounds, 10% hits; AID 434991;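 active = mean activation over triplicate exceeds the hit threshold set in the earlier primary screen, cut at about 20% in these data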;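 note: peak over basal fluorescence ratio within a 100 second read; 0% = DMSO alone and 100% = 3 nM vasopressin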
* = called active by the depositor; · = no result shown.

SMILES | V1R ag counter | zfTRPN1 agonist | TRPML3 agonist | OXTR potentiate | CRFBP-R2 agonist | OXTR agonist | TRPN1 counter | TRPML3 confirm | others
Cc1cc(C(C)(C)C)oc1C(=O)N(CC(=O)NC1CCCC1)c1c(C)cccc1C | -1 | 1 | 44* | -3 | 2 | -1 | 1 | 72*
O=C(O)c1ccc2c(c1)OCCCO2 | 0 | 2 | 0 | -3 | 5 | 0 | · | ·
O=C(Nc1nc(-c2ccc(S(=O)(=O)N3CCOCC3)cc2)cs1)c1ccccc1 | 5 | 7 | 1 | -16 | 0 | 10 | · | ·
O=c1c2ccccc2ncn1-c1ccc(Cl)cc1[N+](=O)[O-] | 0 | -1 | 1 | -17 | 0 | 0 | · | ·
Cc1nn(C(C)(C)C)c(OC(=O)C2CCCC2)c1S(=O)(=O)c1ccccc1 | · | 0 | 16* | · | 2 | · | -1 | 23*
CC12CCC(C(=O)N(CSC(=S)N/N=C\c3ccccc3Cl)C1=O)C2(C)C (configuration not stated) | 0 | -1 | 38* | -11 | 3 | -2 | -1 | 0
Cc1ccc(SCC(=O)O/N=C(\N)c2cccc([N+](=O)[O-])c2)cc1 | 0 | 0 | 0 | 5 | 2 | -1 | · | ·
Cc1cc(C)c(C2=NOC3C4CCC(C4)C23)c(C)c1 (configuration not stated) | -1 | -1 | 24* | -1 | -2 | -2 | -2 | 104*
Fc1ccc(Nc2nnc(C(F)(F)F)s2)cc1Cl | 9 | 19 | 17* | -18 | 20 | 10 | 15 | 9
CCCCn1c(=NC(C)=O)c(C#N)cc2c(=O)n3cccc(C)c3nc21 | -1 | · | · | -3 | 2 | 0 | · | ·
N=C1SCC(=O)N1c1ncc(Cc2cccc(Cl)c2)s1 | · | 4 | 45* | · | 0 | · | 5 | 26*
CCOC(=O)c1sc2ncc([N+](=O)[O-])cc2c1N | 3 | 0 | 0 | -1 | -4 | 3 | · | ·
Cc1c(NC(=O)CSc2ccccc2F)c(=O)n(-c2ccccc2)n1C | 1 | 0 | 0 | 11 | 4 | 1 | · | ·
O=S1(=O)CC2SC(=S)N(Cc3ccccc3)C2C1 (configuration not stated) | 0 | 0 | 1 | -3 | 0 | 0 | · | ·
COc1ccc2c(CCNC(N)=S)c[nH]c2c1 | 0 | 2 | 0 | 1 | 1 | 0 | · | ·
C=CCN1C(=O)/C(=C/c2ccc(OC(C)=O)c(OCC)c2[N+](=O)[O-])SC1=S | · | 18 | 12* | · | 46 | · | 19* | 7
O=C(Nc1ncccn1)c1ccc(C(F)(F)F)cc1 | 2 | 0 | 0 | 3 | -2 | 0 | · | ·
Cc1ccc(CNc2ccc3c(c2)ncn3C(C)C)cc1 | 3 | 13 | 36* | -6 | 61* | -1 | 36* | 29*
COc1ccc(/C=C2\SC(=S)N(CC3CCCO3)C2=O)cc1 (configuration not stated) | 1 | -1 | 0 | -15 | 4 | -1 | · | ·
Cc1cc(=O)oc(C)c1C(=O)Nc1ccc2nsnc2c1 | 1 | 1 | 1 | -6 | 1 | 1 | · | ·
COc1ccccc1N1CCN(c2ccc3c(c2)S(=O)(=O)c2cccc(C(=O)NCc4ccc(F)cc4)c2C3=O)CC1 | · | · | · | · | 0 | · | · | ·
CC12CCC(C(=O)N(CSC(=S)N/N=C\c3ccccc3)C1=O)C2(C)C (configuration not stated) | -1 | 0 | 43* | -16 | -2 | -2 | -1 | 2
c1ccc(CNc2nc(-c3ccccc3)nc3ccccc23)cc1 | 1 | · | · | 0 | 0 | -1 | · | ·
COc1ccccc1C1CN=NC12CCCc1ccccc1C2=O (configuration not stated) | -1 | -2 | 24* | -7 | 2 | -2 | 0 | 91*
CSc1nsc(SC)c1C(=O)N1CCN(S(=O)(=O)c2ccc(C)cc2)C1C(C)C (configuration not stated) | 0 | -1 | 46* | -13 | 1 | -2 | -2 | 26*
SMILES | V1R ag counter | zfTRPN1 agonist | TRPML3 agonist | OXTR potentiate | CRFBP-R2 agonist | OXTR agonist | TRPN1 counter | TRPML3 confirm | others
N=C1SCC(=O)N1c1ncc(Cc2ccccc2Cl)s1 | · | 3 | 137* | · | 0 | · | 5 | 170*
CC1CCCCC1NC(=O)CN1C(=O)CSc2cc(S(=O)(=O)N3CCCCCC3)ccc21 (configuration not stated) | -2 | -1 | 33* | -10 | -4 | -3 | -1 | 8
CC1=C/C(=N\OS(=O)(=O)c2ccccc2)C(C)=CC1=O | 11 | 13 | 13* | -22 | 69* | 20* | 20* | 42* | OXTR agonist cf=9;V1R ag counter 3x=11
COc1ccc(C(C(=O)NC2CCCC2)N(Cc2ccccc2)C(=O)c2nsc(Cl)c2Cl)cc1 (configuration not stated) | 2 | -1 | 17* | -8 | 1 | 0 | 0 | 24*
COc1ccc(Cc2nc3ccc(C(=O)N4CCN(C)C(C)C4)cc3o2)cc1OC (configuration not stated) | 6 | · | · | -21 | 1 | 6 | · | ·
CN(Cc1cnccn1)C(=O)CC1C(=O)NCCN1Cc1c(F)cccc1Cl (configuration not stated) | 0 | 2 | 1 | -7 | 0 | 1 | · | ·
Cc1ncc(CN2CCN(CCc3ccccc3)C(CCO)C2)s1 (configuration not stated) | 1 | 1 | 1 | -12 | -2 | 0 | · | ·
COc1ccc(S(=O)(=O)NC2CCCC2)c(Cl)c1Cl | -1 | -2 | 35* | 2 | -1 | -2 | -2 | 48*
Cc1cc(C(=O)Nc2c(C)nn(Cc3c(Cl)cccc3Cl)c2C)no1 | 1 | 0 | 1 | 1 | 1 | 0 | · | ·
CC1(C)CSC(=S)N1S(=O)(=O)c1ccccc1 | 0 | 0 | 32* | 1 | 3 | 1 | 1 | 20*
COc1ncnc2c1ncn2CCCN(C)Cc1ccco1 | · | · | · | · | 2 | · | · | ·
